Results from ChEMBL document CHEMBL1123192 (J Med Chem, 1986).

Experiments:
Rattus norvegicus [1] = test: Maximal change in heart rate (HR) measured as % change from pretreatment value at dose of 5 mg/kg in SHR; format: functional
How it was run: (§1)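 Spontaneously hypertensive rats; test agent dissolved or dispersed in 0.5% methylcellulose and given by gastric gavage at 5 mL/kg after a 1-h equilibration. Doses ranged from 1 to 100 mg/kg, with 4–8 animals per dose. MABP and HR were monitored for 4 h. Pretreatment values and maximal % change were recorded, and maximal changes were compared with vehicle by Dunnett's t test.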

Rattus norvegicus [2] = test: Maximal change in mean arterial blood pressure (MABP) measured as pretreatment value at dose of 10 mg/kg in SHR; format: functional; how it was run: as §1
[3] = biological target: Beta-1 adrenergic receptor (Cavia porcellus, UniProt B0FL73); test: The compound was evaluated for the antagonistic activity against beta-1 adrenergic receptor.; format: functional; conditions: read-out: pA2 (converted)
Chain of Beta-1 adrenergic receptor (B0FL73 whole entry): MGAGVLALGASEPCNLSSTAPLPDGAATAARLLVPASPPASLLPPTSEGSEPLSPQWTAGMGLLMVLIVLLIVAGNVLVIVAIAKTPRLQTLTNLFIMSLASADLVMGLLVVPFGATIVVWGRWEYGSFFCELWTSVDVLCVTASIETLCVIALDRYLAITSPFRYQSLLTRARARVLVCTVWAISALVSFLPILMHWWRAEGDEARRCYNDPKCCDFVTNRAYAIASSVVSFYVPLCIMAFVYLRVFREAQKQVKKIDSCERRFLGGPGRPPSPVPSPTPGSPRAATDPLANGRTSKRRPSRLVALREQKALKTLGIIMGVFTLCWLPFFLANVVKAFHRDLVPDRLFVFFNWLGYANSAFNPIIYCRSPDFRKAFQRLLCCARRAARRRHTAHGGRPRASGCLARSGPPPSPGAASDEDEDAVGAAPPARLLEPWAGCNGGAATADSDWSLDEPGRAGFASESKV
How it was run: (§2)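 Isolated tissue suited to each receptor test, held in 10-mL organ baths of Krebs-Henseleit solution at 37 °C and gassed with 95% O2/5% CO2. Antagonism was judged by how several concentrations of test agent altered a cumulative concentration-response curve to a receptor-specific agonist.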

Cavia porcellus = species on record: Cavia porcellus; test: Beta-2-adrenoceptor ISA (intrinsic sympathomimetic activity)was measured as relaxant effect against a PGF2-alpha contracted guinea pig trachea at 1x10E-5 M; format: functional
[4] = biological target: Beta-1 adrenergic receptor (Cavia porcellus) (UniProt B0FL73); test: Beta-1 adrenergic receptor ISA (intrinsic sympathomimetic activity)using the guinea pig right atria was measured as % increase of positive chronotropic effect (basal spontaneous beating rate) at 1x10E-7 M
Chain of Beta-1 adrenergic receptor (Cavia porcellus) (B0FL73 1-467): as the sequence (B0FL73 whole entry) above

Rattus norvegicus [5] = test: Maximal change in mean arterial blood pressure (MABP) measured as % change from pretreatment value at dose of 10 mg/kg in SHR; format: functional; how it was run: as §1
Rattus norvegicus [6] = test: Maximal change in mean arterial blood pressure (MABP) measured as % change from pretreatment value at dose of 5 mg/kg in SHR; format: functional; how it was run: as §1
Rattus norvegicus [7] = test: Maximal change in heart rate (HR) measured as pretreatment value at dose of 25 mg/kg in SHR; format: functional; how it was run: as §1
Rattus norvegicus [8] = test: Maximal change in heart rate (HR) measured as % change from pretreatment value at dose of 10 mg/kg in SHR; format: functional; how it was run: as §1
Rattus norvegicus [9] = test: Maximal change in heart rate (HR) measured as % change from pretreatment value at dose of 25 mg/kg in SHR; format: functional; how it was run: as §1
Rattus norvegicus [10] = test: Maximal change in mean arterial blood pressure (MABP) measured as pretreatment value at dose of 5 mg/kg in SHR; format: functional; how it was run: as §1
[11] = biological target: T1, Adrenergic receptor alpha-2 (Rattus norvegicus, UniProt P22086+P19328+P22909); test: The compound was evaluated for the antagonistic activity against alpha-2 adrenergic receptor.; format: functional
T1 sequence (P22086 whole entry): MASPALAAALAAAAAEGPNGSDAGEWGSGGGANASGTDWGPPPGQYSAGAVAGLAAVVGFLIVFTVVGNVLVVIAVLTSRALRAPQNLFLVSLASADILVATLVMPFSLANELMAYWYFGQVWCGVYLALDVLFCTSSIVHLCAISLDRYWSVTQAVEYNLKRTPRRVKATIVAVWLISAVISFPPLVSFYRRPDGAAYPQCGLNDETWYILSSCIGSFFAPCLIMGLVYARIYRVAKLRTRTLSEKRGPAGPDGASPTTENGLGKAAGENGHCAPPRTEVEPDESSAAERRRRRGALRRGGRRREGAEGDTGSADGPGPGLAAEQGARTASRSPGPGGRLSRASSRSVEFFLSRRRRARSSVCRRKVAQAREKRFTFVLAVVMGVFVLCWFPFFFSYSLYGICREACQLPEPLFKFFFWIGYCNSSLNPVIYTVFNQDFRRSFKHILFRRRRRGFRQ
T1 sequence (P19328 whole entry): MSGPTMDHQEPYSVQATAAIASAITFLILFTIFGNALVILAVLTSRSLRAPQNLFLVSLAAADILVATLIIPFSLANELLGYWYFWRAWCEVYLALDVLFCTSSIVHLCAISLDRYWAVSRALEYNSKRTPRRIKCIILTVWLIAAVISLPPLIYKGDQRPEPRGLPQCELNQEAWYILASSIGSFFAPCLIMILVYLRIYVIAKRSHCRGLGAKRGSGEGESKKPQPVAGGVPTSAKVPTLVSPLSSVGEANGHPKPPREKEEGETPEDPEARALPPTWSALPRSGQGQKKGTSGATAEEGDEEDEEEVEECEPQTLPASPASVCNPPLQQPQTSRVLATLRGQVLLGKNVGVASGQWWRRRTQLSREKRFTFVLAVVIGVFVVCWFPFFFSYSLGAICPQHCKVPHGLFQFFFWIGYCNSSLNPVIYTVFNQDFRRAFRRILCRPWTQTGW
T1 sequence (P22909 whole entry): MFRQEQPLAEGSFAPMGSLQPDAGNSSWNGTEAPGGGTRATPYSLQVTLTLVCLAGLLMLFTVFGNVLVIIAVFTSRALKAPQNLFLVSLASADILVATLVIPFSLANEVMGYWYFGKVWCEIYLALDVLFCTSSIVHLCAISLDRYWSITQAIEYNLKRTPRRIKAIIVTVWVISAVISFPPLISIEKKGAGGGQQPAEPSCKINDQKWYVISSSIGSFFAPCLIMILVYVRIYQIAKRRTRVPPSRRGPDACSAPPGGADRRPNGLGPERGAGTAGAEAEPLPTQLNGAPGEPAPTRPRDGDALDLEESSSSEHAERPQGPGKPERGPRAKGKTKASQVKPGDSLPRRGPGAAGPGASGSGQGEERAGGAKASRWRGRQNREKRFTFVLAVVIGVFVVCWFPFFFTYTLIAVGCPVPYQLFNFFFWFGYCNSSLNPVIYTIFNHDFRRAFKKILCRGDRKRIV

Rattus norvegicus [12] = test: Maximal change in mean arterial blood pressure (MABP) measured as pretreatment value at dose of 25 mg/kg in SHR; format: functional; how it was run: as §1
Rattus norvegicus [13] = test: TMaximal change in heart rate (HR) measured as pretreatment value at dose of 5 mg/kg in SHR; format: functional; how it was run: as §1
Rattus norvegicus [14] = test: Maximal change in mean arterial blood pressure (MABP) measured as % change from pretreatment value at dose of 25 mg/kg; format: functional; how it was run: as §1
Rattus norvegicus [15] = test: Maximal change in heart rate (HR) measured as pretreatment value at dose of 10 mg/kg in SHR; format: functional; how it was run: as §1
[16] = biological target: Beta-2 adrenergic receptor (Cavia porcellus, UniProt Q8K4Z4); test: The compound was evaluated for the antagonistic activity against beta-2 adrenergic receptor.; format: functional; conditions: read-out: pA2 (converted); how it was run: as §2
Chain of Beta-2 adrenergic receptor (Q8K4Z4 whole entry): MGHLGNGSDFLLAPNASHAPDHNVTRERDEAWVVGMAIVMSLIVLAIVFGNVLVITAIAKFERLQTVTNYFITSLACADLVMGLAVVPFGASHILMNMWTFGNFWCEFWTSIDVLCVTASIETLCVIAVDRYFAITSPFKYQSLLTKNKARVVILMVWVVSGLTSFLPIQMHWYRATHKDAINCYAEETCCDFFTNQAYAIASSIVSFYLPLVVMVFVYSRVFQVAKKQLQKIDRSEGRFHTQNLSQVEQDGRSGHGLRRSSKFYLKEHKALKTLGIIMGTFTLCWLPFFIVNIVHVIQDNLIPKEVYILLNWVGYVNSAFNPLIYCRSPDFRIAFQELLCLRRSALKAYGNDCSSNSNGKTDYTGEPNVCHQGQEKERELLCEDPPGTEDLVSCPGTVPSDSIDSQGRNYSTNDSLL

Rattus norvegicus [17] = test: Maximal change in heart rate (HR) measured as pretreatment value at dose of 50 mg/kg in SHR; format: functional; how it was run: as §1
Rattus norvegicus [18] = test: Maximal change in mean arterial blood pressure (MABP) measured as % change from pretreatment value at dose of 50 mg/kg in SHR; format: functional; how it was run: as §1
[19] = biological target: Beta-1 adrenergic receptor (Cavia porcellus) (UniProt B0FL73); test: Beta-1-adrenoceptor ISA (intrinsic sympathomimetic activity)using the guinea pig right atria was measured as % increase of positive chronotropic effect (basal spontaneous beating rate) at 1x10E-6 M; format: functional
Rattus norvegicus [20] = test: Maximal change in heart rate (HR) measured as % change from pretreatment value at dose of 50 mg/kg in SHR; format: functional; how it was run: as §1
Rattus norvegicus [21] = test: Maximal change in mean arterial blood pressure (MABP) measured as pretreatment value at dose of 50 mg/kg in SHR; format: functional; how it was run: as §1
[22] = biological target: T2, Adrenergic receptor alpha-1 (Homo sapiens, UniProt P35348+P25100+P35368); test: The compound was evaluated for the antagonistic activity against alpha-1 adrenergic receptor.; format: functional, Oryctolagus cuniculus; how it was run: as §2
T2 sequence (P35348 whole entry): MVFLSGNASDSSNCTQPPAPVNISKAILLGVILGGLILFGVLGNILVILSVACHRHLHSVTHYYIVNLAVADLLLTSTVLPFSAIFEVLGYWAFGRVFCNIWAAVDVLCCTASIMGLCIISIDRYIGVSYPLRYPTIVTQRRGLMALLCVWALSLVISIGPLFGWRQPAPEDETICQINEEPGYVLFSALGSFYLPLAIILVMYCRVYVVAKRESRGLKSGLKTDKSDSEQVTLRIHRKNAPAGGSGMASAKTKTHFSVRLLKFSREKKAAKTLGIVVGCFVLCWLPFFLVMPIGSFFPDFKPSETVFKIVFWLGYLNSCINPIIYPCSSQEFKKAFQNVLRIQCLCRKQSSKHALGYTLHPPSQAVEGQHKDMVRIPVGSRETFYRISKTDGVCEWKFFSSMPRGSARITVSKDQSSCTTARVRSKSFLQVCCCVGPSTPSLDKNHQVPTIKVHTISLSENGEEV
T2 sequence (P25100 whole entry): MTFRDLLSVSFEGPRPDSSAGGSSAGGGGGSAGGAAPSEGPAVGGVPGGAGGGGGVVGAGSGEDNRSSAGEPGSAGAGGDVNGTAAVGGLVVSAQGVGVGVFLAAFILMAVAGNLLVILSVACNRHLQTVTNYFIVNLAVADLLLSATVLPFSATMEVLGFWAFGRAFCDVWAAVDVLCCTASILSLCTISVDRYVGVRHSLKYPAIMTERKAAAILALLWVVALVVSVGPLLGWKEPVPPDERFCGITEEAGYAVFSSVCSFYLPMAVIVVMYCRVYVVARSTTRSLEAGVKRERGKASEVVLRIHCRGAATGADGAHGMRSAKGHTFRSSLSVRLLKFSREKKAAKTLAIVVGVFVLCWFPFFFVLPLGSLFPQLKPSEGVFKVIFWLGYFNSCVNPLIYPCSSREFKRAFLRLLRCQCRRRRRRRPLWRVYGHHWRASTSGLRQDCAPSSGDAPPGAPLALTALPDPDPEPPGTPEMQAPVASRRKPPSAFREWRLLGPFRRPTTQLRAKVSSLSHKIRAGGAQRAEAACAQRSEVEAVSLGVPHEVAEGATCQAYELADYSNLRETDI
T2 sequence (P35368 whole entry): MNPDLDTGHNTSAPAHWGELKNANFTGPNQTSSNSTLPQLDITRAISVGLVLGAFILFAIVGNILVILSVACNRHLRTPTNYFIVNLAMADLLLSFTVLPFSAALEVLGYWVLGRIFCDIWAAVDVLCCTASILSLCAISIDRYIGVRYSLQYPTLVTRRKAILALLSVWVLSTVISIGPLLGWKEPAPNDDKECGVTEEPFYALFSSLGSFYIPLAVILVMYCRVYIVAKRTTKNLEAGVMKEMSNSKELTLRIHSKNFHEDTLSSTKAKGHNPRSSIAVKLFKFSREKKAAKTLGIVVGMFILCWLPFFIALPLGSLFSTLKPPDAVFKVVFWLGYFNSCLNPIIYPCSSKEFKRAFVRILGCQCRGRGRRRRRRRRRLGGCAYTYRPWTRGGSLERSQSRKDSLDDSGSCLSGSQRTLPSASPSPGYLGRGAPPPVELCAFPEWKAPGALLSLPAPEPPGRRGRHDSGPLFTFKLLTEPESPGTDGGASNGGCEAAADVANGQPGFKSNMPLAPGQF

CC(CCc1ccccc1)NCC(O)c1ccc(O)c(C(N)=O)c1 (configuration not stated) [LABETALOL]
Change (Rattus norvegicus [1]): -15%
MABP (Rattus norvegicus [2]): 158 mmHg
Kb [3]: 0.0316 µM
Change (Cavia porcellus): 62%
Change [4]: 0%
Change (Rattus norvegicus [5]): -25%
Change (Rattus norvegicus [6]): -14%
HR (Rattus norvegicus [7]): 437 beats min-1
Change (Rattus norvegicus [8]): -23%
Change (Rattus norvegicus [9]): -27%
MABP (Rattus norvegicus [10]): 161 mmHg
pA2 [11]: < 5
MABP (Rattus norvegicus [12]): 163 mmHg
HR (Rattus norvegicus [13]): 424 beats min-1
Change (Rattus norvegicus [14]): -31%
HR (Rattus norvegicus [15]): 457 beats min-1
Kb [16]: 0.0398 µM

CC(CCc1ccccc1)NCC(O)c1cc(C(N)=O)c2c(ccn2C)c1 (configuration not stated)
Kb [3]: > 1 µM
HR (Rattus norvegicus [17]): 411 beats min-1
Change (Cavia porcellus): 34.6%
Change (Rattus norvegicus [18]): -13%
Change [19]: 2.7%
pA2 [11]: < 5
Change (Rattus norvegicus [20]): -15%
Kb [16]: > 10 µM
MABP (Rattus norvegicus [21]): 166 mmHg
pA2 [22]: 6.2
